Measured values from ChEMBL document CHEMBL1687893 (Eur J Med Chem, 2011).
pIC50: −log10 of the molar value.

Legend:
MCF7 [1] = assay: Cytotoxicity against human MCF7 cells assessed as growth inhibition after 72 hrs; details: MCF7, 72 h
MDA-MB-231 = assay: Cytotoxicity against human MDA-MB-231 cells assessed as growth inhibition after 72 hrs; details: MDA-MB-231, 72 h
Mus musculus [2] = assay: Antiinflammatory activity against xylene-induced ear edema in Kunming mouse assessed as reduction in ear swelling weight at 100 mg, ip administered 2 hrs post challenge measured after 30 mins; type: functional
Summary of the method: (§1)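 Male Kunming mice (~20 g), fasted 12 h, groups of 6. Compound given i.p.; 30 min later 0.015 mL xylene applied to front and back surfaces of right ear, left ear as control. Killed 2 h after xylene; 7 mm circular ear sections weighed and measured. Swelling taken as weight and thickness over untreated left ear. Mean ± S, one-way ANOVA.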

Mus musculus [3] = assay: Antiinflammatory activity against xylene-induced ear edema in Kunming mouse assessed as reduction in ear swelling thickness at 100 mg, ip administered 2 hrs post challenge measured after 30 mins; type: functional
Summary of the method: as §1

Mus musculus [4] = assay: Antiinflammatory activity against xylene-induced ear edema in Kunming mouse assessed as reduction in ear swelling thickness at 200 mg, ip administered 2 hrs post challenge measured after 30 mins; type: functional
Summary of the method: as §1

Mus musculus [5] = assay: Antiinflammatory activity against xylene-induced ear edema in Kunming mouse assessed as reduction in ear swelling weight at 25 mg, […]; type: functional
Mus musculus [6] = assay: Antiinflammatory activity against xylene-induced ear edema in Kunming mouse assessed as reduction in ear swelling weight at 200 mg, […]; type: functional
Mus musculus [7] = assay: Antiinflammatory activity against xylene-induced ear edema in Kunming mouse assessed as reduction in ear swelling thickness at 25 mg, ip administered 2 hrs post challenge measured after 30 mins; type: functional
Summary of the method: as §1

Mus musculus [8] = assay: Antiinflammatory activity against xylene-induced ear edema in ip dosed Kunming mouse assessed as reduction in ear swelling administered 2 hrs post challenge measured after 30 mins; type: functional, organism-based
Summary of the method: as §1

[9] = molecular target: Prostaglandin G/H synthase 2 (Homo sapiens) (UniProt P35354); assay: Inhibition of human COX-2 at 10 uM by ELISA relative to licofelone
[10] = molecular target: Prostaglandin G/H synthase 1 (Ovis aries) (UniProt P05979); assay: Inhibition of ovine COX-1 at 10 uM by ELISA relative to licofelone
MCF7 [11] = assay: Antiproliferative activity against human MCF-7 cells at 0.63 uM to 10 uM after 20 to 140 hrs; type: functional, cell-based; details: TDE = time-dependent effect
Summary of the method: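 MCF-7 cells in DMEM with 5% FBS, seeded at 7500 cells/mL and grown 3 days before compound addition. Exposed to a range of concentrations for up to 144 h. Biomass measured by glutaraldehyde fixation, crystal violet staining, ethanol extraction and absorbance at 590 nm. Expressed as corrected T/C % = (T−C0)/(C−C0)·100.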

SMILES: CC1(C)Cc2c(-c3ccccc3)c(-c3ccc(Cl)cc3)c(C(=O)COC(=O)c3ccccc3Cl)n2C1
- pIC50 (MCF7 [1]): 5.28
- pIC50 (MDA-MB-231): 4.50
- inhibition (INH) (Mus musculus [2]): 12.3%
- inhibition (INH) (Mus musculus [3]): 20.3%

SMILES: CC1(C)Cc2c(-c3ccccc3)c(-c3ccc(Cl)cc3)c(C(=O)COC(=O)c3cccc(Cl)c3)n2C1
- pIC50 (MCF7 [1]): 5.28
- pIC50 (MDA-MB-231): < 4.30
- inhibition (INH) (Mus musculus [2]): 3.5%
- inhibition (INH) (Mus musculus [3]): 1.4%

SMILES: Cc1cc(C(=O)OCC(=O)c2c(-c3ccc(Cl)cc3)c(-c3ccccc3)c3n2CC(C)(C)C3)cc([N+](=O)[O-])c1
- inhibition (INH) (Mus musculus [2]): 7%
- inhibition (INH) (Mus musculus [3]): 26.8%

SMILES: CC1(C)Cc2c(-c3ccccc3)c(-c3ccc(Cl)cc3)c(CC(=O)O)n2C1 [LICOFELONE]
- inhibition (INH) (Mus musculus [4]): 74.6%
- pIC50 (MCF7 [1]): 5.26
- inhibition (INH) (Mus musculus [5]): 33.3%
- inhibition (INH) (Mus musculus [6]): 77.2%
- inhibition (INH) (Mus musculus [7]): 49.2%
- inhibition (Mus musculus [8]): Dose-dependent effect
- pIC50 (MDA-MB-231): 4.44
- inhibition (INH) (Mus musculus [2]): 43.9%
- inhibition (INH) (Mus musculus [3]): 52.2%

SMILES: O=c1[nH]cc(F)c(=O)[nH]1 [FLUOROURACIL]
- pIC50 (MCF7 [1]): 5.33
- pIC50 (MDA-MB-231): 5.02

SMILES: CC1(C)Cc2c(-c3ccccc3)c(-c3ccc(Cl)cc3)c(C(=O)CCl)n2C1
- pIC50 (MCF7 [1]): 5.24
- inhibition [9]: 9%
- pIC50 (MDA-MB-231): 4.45
- inhibition (INH) (Mus musculus [2]): 28.1%
- inhibition (INH) (Mus musculus [3]): 24.6%
- inhibition [10]: 11%

SMILES: CC1(C)Cc2c(-c3ccccc3)c(-c3ccc(Cl)cc3)c(C(=O)COC(=O)Cc3ccc(Cl)cc3)n2C1
- pIC50 (MCF7 [1]): 5.15
- pIC50 (MDA-MB-231): < 4.30
- inhibition (INH) (Mus musculus [2]): 35.1%
- inhibition (INH) (Mus musculus [3]): 37%

SMILES: CC1(C)Cc2c(-c3ccccc3)c(-c3ccc(Cl)cc3)c(C(=O)COC(=O)c3ccc(Cl)cc3Cl)n2C1
- pIC50 (MCF7 [1]): 5.17
- pIC50 (MDA-MB-231): < 4.30
- inhibition (INH) (Mus musculus [2]): 43.9%
- inhibition (INH) (Mus musculus [3]): 8%

SMILES: CC1(C)Cc2c(-c3ccccc3)c(-c3ccc(Cl)cc3)c(C(=O)COC(=O)c3ccc(Cl)cc3)n2C1
- pIC50 (MCF7 [1]): 5.41
- pIC50 (MDA-MB-231): < 4.30
- inhibition (INH) (Mus musculus [2]): 24.6%
- inhibition (INH) (Mus musculus [3]): 29.7%

SMILES: CC(C)Cc1ccc(C(C)C(=O)O)cc1 (stereo not drawn) [IBUPROFEN]
- inhibition (INH) (Mus musculus [2]): 51.2%
- inhibition (INH) (Mus musculus [3]): 54.3%

SMILES: CCCCCC(=O)c1c(-c2ccc(Cl)cc2)c(-c2ccccc2)c2n1CC(C)(C)C2
- pIC50 (MCF7 [1]): 5.27
- inhibition [9]: 9%
- pIC50 (MDA-MB-231): 4.50
- inhibition (INH) (Mus musculus [2]): 14%
- inhibition (INH) (Mus musculus [3]): 37%
- inhibition [10]: 11%

SMILES: COc1ccc(C(=O)OCC(=O)c2c(-c3ccc(Cl)cc3)c(-c3ccccc3)c3n2CC(C)(C)C3)cc1
- pIC50 (MCF7 [1]): 4.92
- pIC50 (MDA-MB-231): < 4.30
- inhibition (INH) (Mus musculus [2]): 15.8%
- inhibition (INH) (Mus musculus [3]): 10.1%

SMILES: CC(=O)c1c(-c2ccc(Cl)cc2)c(-c2ccccc2)c2n1CC(C)(C)C2
- pIC50 (MCF7 [1]): 5.70
- Activity (MCF7 [11]): tde
- inhibition [9]: 9%
- pIC50 (MDA-MB-231): 5.48
- inhibition (INH) (Mus musculus [2]): 54.4%
- inhibition (INH) (Mus musculus [3]): 50.7%
- inhibition [10]: 11%
